Tests used:
[1] = biological target: Glutamate receptor ionotropic AMPA (Homo sapiens) (UniProt P48058+P42263+P42262+P42261); assay: Percent decrease of Quisqualate receptor binding using AMPA; format: protein-complex assay; set-up: scale not given: the % may be the effect or the level left
Summary of the method: (§1)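 Preliminary screen of receptors isolated from rat or pig tissues, run with minor changes to standard procedures. Each compound was tested at a single fixed concentration for each receptor. The read-out was the percent decrease in binding of the named radioligand.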

[2] = biological target: Serotonin 2 (5-HT2) receptor (Rattus norvegicus) (UniProt P30994+P08909+P14842); assay: Percent decrease in 5-hydroxytryptamine 2 receptor binding using ketanserin; format: protein assay; set-up: scale not given: the % may be the effect or the level left; summary of the method: as §1
[3] = biological target: Sodium-dependent serotonin transporter (Homo sapiens) (UniProt P31645); assay: % Decrease of 5-HT carrier-receptor -bound radioactivity using paroxetine as a radioligand.; set-up: concentration or dose not given beside the values; summary of the method: as §1
Chain of Sodium-dependent serotonin transporter (Homo sapiens) (P31645 whole entry, looked up): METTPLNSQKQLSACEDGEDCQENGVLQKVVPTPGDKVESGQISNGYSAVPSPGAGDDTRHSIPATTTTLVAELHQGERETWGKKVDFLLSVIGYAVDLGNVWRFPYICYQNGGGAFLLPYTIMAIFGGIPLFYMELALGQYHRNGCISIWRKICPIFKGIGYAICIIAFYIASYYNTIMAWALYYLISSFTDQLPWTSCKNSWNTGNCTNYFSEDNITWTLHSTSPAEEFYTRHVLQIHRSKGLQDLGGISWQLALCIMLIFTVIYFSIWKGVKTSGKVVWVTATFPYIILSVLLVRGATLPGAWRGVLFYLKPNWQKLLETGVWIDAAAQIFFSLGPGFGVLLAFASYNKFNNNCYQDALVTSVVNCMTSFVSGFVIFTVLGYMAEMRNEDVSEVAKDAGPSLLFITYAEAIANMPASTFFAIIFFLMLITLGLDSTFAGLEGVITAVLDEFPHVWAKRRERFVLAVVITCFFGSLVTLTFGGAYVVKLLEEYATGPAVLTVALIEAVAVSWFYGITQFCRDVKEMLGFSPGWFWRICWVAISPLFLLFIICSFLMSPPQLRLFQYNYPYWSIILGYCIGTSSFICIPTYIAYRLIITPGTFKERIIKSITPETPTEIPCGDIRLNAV

[4] = biological target: T1, Adenosine receptor A1 (Homo sapiens) (UniProt P30542); assay: Percent decrease in adenosine-A1-receptor binding using CPDPX; set-up: scale not given: the % may be the effect or the level left; summary of the method: as §1
T1 sequence (whole entry): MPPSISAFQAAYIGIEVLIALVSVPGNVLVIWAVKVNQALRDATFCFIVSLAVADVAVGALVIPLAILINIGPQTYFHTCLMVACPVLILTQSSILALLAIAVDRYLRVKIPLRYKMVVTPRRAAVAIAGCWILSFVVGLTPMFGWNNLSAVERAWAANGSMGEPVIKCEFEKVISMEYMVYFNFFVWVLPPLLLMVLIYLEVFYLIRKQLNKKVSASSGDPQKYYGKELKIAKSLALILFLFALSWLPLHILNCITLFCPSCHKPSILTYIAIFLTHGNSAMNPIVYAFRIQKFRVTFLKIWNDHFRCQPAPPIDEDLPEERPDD

[5] = Percent decrease of Endothelin receptor binding using [125I]sarafotoxin; set-up: concentration or dose not given beside the values
[6] = biological target: Sulfonylurea receptors; K-ATP channels (Homo sapiens) (UniProt Q14654+O60706+Q09428+Q15842); assay: Percent inhibition of glibenclamide binding to K+ channel; format: protein-complex assay; set-up: concentration or dose not given beside the values; summary of the method: as §1
Chain of Sulfonylurea receptors; K-ATP channels (Homo sapiens) (O60706 whole entry, looked up): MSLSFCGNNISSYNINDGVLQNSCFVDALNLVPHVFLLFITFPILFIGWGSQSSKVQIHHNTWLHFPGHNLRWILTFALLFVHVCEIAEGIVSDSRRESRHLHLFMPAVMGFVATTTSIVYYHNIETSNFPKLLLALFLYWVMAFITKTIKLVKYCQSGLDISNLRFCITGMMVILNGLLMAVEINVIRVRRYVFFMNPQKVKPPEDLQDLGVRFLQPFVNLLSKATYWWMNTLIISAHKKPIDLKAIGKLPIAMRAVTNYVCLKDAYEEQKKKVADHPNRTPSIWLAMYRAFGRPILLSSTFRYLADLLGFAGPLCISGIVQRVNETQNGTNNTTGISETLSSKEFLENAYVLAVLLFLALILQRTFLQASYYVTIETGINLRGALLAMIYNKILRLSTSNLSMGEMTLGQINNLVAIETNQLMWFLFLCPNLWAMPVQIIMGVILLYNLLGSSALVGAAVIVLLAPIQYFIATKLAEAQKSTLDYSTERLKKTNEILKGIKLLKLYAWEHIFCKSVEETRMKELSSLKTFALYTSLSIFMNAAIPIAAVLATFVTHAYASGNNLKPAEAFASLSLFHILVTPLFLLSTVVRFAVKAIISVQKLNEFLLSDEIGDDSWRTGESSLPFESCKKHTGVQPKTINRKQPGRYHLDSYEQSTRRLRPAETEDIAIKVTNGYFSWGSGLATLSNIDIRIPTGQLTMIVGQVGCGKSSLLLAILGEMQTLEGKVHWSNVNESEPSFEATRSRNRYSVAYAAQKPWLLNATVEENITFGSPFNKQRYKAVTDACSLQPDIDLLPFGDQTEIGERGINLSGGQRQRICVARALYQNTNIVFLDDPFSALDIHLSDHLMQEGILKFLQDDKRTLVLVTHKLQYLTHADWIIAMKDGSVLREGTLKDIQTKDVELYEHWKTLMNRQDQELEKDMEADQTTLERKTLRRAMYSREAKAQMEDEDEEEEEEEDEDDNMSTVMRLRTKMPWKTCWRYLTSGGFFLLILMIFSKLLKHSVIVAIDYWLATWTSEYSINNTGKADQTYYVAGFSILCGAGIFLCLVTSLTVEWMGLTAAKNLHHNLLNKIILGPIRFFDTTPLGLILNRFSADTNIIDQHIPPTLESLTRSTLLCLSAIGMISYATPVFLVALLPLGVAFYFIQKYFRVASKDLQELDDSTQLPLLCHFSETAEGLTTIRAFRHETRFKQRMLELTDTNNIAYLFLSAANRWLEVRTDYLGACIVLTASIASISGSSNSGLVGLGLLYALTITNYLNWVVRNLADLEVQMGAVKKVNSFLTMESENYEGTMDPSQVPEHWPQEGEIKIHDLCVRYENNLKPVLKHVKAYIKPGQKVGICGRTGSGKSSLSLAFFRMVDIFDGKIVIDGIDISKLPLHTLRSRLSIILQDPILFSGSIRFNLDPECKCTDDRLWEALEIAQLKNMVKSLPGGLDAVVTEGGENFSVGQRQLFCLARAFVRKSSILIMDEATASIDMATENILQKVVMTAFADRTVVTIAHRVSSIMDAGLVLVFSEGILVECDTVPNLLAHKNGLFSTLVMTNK
Chain of Sulfonylurea receptors; K-ATP channels (Homo sapiens) (Q09428 whole entry, looked up): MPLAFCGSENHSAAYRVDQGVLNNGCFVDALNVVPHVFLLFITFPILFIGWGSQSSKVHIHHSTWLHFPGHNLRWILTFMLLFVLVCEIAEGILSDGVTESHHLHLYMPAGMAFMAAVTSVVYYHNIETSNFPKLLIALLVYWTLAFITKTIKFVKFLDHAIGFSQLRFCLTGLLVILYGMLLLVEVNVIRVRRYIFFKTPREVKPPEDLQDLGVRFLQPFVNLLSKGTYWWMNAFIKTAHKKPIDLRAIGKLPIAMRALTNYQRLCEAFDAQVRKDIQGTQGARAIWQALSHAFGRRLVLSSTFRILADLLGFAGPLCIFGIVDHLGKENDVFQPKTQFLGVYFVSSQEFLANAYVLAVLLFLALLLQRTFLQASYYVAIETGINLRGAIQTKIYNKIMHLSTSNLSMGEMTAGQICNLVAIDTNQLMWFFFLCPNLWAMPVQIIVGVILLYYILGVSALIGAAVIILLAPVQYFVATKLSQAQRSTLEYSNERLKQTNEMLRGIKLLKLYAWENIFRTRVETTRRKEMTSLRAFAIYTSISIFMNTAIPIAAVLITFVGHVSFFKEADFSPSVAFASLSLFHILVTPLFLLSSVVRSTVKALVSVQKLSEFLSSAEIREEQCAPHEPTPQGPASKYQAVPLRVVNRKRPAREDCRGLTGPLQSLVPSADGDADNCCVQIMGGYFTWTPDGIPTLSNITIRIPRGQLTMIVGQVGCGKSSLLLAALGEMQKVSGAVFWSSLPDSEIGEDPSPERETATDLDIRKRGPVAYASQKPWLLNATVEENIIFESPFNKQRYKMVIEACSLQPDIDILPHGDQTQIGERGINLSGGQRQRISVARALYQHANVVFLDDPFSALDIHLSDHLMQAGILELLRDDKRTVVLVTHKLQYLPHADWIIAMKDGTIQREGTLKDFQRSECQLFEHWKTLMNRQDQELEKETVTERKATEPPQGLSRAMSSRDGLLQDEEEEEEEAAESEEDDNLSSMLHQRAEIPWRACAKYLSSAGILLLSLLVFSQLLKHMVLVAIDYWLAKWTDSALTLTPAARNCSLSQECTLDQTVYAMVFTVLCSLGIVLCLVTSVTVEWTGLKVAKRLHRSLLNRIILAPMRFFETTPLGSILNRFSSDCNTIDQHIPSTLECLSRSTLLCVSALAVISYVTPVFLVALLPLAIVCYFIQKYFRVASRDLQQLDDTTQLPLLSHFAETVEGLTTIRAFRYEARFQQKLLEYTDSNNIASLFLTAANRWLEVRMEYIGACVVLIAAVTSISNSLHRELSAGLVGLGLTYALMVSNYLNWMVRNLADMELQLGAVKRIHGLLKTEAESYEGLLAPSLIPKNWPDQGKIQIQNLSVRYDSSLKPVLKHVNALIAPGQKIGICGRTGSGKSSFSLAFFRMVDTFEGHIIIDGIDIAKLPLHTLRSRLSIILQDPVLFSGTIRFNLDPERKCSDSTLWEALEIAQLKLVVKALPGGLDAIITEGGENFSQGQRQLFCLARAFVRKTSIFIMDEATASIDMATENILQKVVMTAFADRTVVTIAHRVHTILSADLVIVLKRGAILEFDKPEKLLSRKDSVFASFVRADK
Chain of Sulfonylurea receptors; K-ATP channels (Homo sapiens) (Q14654 whole entry, looked up): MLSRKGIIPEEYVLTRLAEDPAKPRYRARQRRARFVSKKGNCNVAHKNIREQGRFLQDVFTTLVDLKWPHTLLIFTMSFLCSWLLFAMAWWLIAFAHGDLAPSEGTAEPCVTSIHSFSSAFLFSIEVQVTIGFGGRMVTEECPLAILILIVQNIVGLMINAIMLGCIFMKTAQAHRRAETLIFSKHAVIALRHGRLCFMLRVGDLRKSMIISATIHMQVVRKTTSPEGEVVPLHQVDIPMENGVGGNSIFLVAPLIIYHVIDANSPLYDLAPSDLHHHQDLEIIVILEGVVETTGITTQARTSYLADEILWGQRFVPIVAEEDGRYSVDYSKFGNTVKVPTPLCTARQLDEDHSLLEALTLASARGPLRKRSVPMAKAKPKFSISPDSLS
Chain of Sulfonylurea receptors; K-ATP channels (Homo sapiens) (Q15842 whole entry, looked up): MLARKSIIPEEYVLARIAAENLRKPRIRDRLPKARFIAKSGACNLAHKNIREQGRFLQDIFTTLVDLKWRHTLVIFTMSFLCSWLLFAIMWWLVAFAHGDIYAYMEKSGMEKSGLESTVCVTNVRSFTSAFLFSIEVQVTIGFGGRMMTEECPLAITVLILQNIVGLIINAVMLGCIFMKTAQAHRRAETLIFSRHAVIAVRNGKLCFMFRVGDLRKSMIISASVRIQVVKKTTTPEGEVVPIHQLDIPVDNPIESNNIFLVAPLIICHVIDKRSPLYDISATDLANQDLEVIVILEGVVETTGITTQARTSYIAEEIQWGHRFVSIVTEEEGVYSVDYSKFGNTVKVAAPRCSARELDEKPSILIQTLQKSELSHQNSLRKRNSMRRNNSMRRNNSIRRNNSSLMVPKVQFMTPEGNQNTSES

[7] = biological target: Glutamate [NMDA] receptor (Homo sapiens) (UniProt Q05586+Q12879+Q13224+O15399+O60391+Q14957+Q8TCU5); assay: Percent decrease of N-methyl-D-aspartate glutamate receptor binding using MK-801; format: protein-complex assay; set-up: concentration or dose not given beside the values; summary of the method: as §1
[8] = biological target: GABA-A receptor; anion channel (Homo sapiens) (UniProt P14867+P47870+P18507+P28472+P48169+Q99928+Q9UN88+P34903+O00591+O14764+Q8N1C3+P18505+P78334+P47869+P31644+Q16445); assay: Displacement of muscimol from GABA-A receptor; format: protein-complex assay; summary of the method: as §1
[9] = biological target: Angiotensin II receptor (Homo sapiens) (UniProt P30556+P50052); assay: Percent decrease of Angiotensin II receptor binding; format: protein assay; set-up: concentration or dose not given beside the values; summary of the method: as §1
[10] = biological target: T2, Muscarinic acetylcholine receptor M1 (Homo sapiens) (UniProt P11229); assay: Percent decrease of Muscarinic acetylcholine receptor M1 binding using pirenzepine; set-up: scale not given: the % may be the effect or the level left; summary of the method: as §1
T2 sequence (whole entry): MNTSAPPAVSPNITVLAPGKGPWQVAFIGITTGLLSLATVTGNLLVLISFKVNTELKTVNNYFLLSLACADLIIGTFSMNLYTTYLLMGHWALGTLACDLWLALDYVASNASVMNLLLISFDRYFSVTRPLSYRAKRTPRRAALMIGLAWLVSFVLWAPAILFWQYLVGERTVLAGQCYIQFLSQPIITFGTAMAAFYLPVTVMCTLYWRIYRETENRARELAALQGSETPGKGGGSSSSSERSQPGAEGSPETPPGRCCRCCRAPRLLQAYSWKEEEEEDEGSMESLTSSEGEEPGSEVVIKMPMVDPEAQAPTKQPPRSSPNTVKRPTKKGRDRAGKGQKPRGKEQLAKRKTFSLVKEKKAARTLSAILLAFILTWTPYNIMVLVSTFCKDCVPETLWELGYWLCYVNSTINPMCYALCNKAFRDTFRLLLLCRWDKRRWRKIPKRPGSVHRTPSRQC

[11] = % Decrease of Phorbol Diester Receptor -bound radioactivity using PDBU as a radioligand.; set-up: scale not given: the % may be the effect or the level left; summary of the method: as §1
[12] = biological target: Adrenergic receptor alpha-1 (Homo sapiens) (UniProt P35348+P25100+P35368); assay: Percent decrease in Alpha-1 adrenergic receptor binding using prazosin; format: protein assay; summary of the method: as §1
[13] = biological target: T3, 5-hydroxytryptamine receptor 1A (Homo sapiens) (UniProt P08908); assay: Percent decrease in 5-hydroxytryptamine 1A receptor binding using 8-OH-DPAT; set-up: concentration or dose not given beside the values; summary of the method: as §1
T3 sequence (whole entry): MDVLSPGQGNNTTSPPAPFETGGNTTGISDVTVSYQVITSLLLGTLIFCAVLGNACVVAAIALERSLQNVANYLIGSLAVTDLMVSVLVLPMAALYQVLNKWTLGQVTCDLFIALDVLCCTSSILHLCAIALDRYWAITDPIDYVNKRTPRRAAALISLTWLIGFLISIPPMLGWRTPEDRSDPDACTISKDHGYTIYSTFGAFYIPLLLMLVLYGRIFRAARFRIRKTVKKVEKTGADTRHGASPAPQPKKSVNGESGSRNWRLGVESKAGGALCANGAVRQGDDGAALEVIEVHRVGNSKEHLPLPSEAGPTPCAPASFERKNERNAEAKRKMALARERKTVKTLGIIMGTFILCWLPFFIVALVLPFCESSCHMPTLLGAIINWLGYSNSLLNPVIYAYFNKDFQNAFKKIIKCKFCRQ

[14] = % Decrease of adenosine carrier-receptor -bound radioactivity using NBTI as a radioligand.; set-up: concentration or dose not given beside the values; summary of the method: as §1
[15] = Percent decrease in Bradykinin receptor binding; set-up: concentration or dose not given beside the values; summary of the method: as §1

Compound	Activity [1] [%]	Activity [2] [%]	Activity [3] [%]	Activity [4] [%]	Activity [5] [%]	Activity [6] [%]	Activity [7] [%]	Activity [8] [%]	Activity [9] [%]	Activity [10] [%]	Activity [11] [%]	Decrease [12] [%]	Activity [13] [%]	Activity [14] [%]	Activity [15] [%]
c1ccc2c3c([nH]c2c1)C1c2[nH]c4ccccc4c2CCN1CC3	-1	-52	-45	17	1	7	-52	5	0	-18	-15	-88	-25	1	2
COc1cc2c(cc1OC)C1c3[nH]c4ccccc4c3CCN1CC2 (configuration not stated)	-1	-32	-8	26	0	11	-14	-26	6	-11	-9	-94	-21	-17	9
c1ccc2c(c1)CCN1CCc3c([nH]c4ccccc34)C21 (configuration not stated)	3	-41	-32	13	-1	12	-33	-17	0	-22	-6	-82	-12	-29	-2
CN1CCc2ccccc2Cc2[nH]c3ccccc3c2CC1	–	–	-8	–	0	10	-18	-9	6	-9	0	-97	-72	-14	-2

From ChEMBL document CHEMBL1133101, “7-Methyl-6,7,8,9,14,15-hexahydro-5H-benz[d]indolo[2,3-g]azecine: a new heterocyclic system and a new lead compound for dopamine receptor antagonists” (J Med Chem, 2000)
